The list is not random: actives were taken first. Their share in the collection is about 3.9%.
CHRM1 PAM: human CHRM1 positive allosteric modulation; P11229; CHO-K1 hM1, Fluo-8 calcium fluorescence, ACh EC20; 0% = ACh EC20, 100% = maximal ACh; activation, % at 3 µM; 0.088% of 360,000 active; in the data active means activation above about 19%, passing the limit was not always enough
m5-HT2A agonist: mouse HTR2A agonism via beta-arrestin recruitment | P35363 | CHO-K1 mHTR2A beta-arrestin complementation, luminescence; percent of 30 µM serotonin response | activation, % at 7.6 µM | 0.66% of 360,000 active | AID 624169;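 active means activation above a run cutoff, the mean activation of all tested compounds plus 3 SD, cut at about 14% in these data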;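 further: 0% = plate median of compound wells and 100% = 30 µM serotonin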
Target sequence (P35363 whole entry, looked up): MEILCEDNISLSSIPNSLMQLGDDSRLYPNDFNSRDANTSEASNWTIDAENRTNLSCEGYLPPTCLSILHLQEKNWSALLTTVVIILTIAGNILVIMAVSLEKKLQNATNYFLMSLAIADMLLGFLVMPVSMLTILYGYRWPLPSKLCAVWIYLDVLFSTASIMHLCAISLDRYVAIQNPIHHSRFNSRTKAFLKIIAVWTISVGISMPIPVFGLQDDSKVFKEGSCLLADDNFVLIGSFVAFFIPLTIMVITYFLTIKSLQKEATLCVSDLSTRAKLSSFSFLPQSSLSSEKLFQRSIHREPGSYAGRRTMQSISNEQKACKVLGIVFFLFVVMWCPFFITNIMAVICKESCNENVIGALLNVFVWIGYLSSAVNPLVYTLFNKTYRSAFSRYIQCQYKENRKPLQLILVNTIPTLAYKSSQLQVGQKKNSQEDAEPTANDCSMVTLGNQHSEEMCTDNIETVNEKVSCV
M1 ag: agonists of human M1 muscarinic receptor | P11229 | CHO-K1 hM1, Fluo-8 calcium fluorescence, agonist mode; 0% DMSO, 100% acetylcholine EC100 | activation, % at 3 µM | 0.33% of 360,000 active | AID 588814;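 active means activation above the run's mean compound activation plus 3 SD, cut at about 16% in these data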;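 further: peak over basal fluorescence ratio within a 140 s kinetic read after compound addition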
TAAR1 agonist: agonists of human TAAR1. CHO RD-HGA16 TAAR1, Fluo-8 calcium fluorescence; vehicle wells 0%, saturating PEA agonist 100%. activation, % at 3 µM. 0.99% of 360,000 active. AID 624467;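 active means activation above the mean activation of all test compounds in the run plus 3 SD, cut at about 38% in these data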
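Test system: RD-HGA16 (CHO) cells co-expressing Gα16 and hTAAR1; dosing: one-point dosing at 3 µM (nominal); timing: 17-24 h seeding, 75 min 37 °C dye, 30 min RT; signal: kinetic Fluo-8 calcium fluorescence; read-out basis: % activation relative to PEA EC100 response; controls: DMSO and PEA EC100; replicates: n 1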
CHRM1 antagonist: antagonists of human M1 muscarinic receptor | CHO-K1 hM1, Fluo-8 calcium fluorescence, ACh EC80 antagonist | inhibition, % at 3 µM | 1.3% of 360,000 active;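 active means percent inhibition above its own plate's cutoff, namely the mean of that plate's compound wells plus 3 SD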;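 further: peak over basal fluorescence ratio during 140 s after agonist addition; 0% = ACh EC80 plus DMSO and 100% = DMSO alone without agonist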
TAAR1 antag: antagonists of human TAAR1; Q96RJ0; inhibition, % at 3 µM; AID 624466; 1.5% of 360,000 active; CHO RD-HGA16 TAAR1, Fluo-8 calcium fluorescence, antagonist;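 active means inhibition above a per-plate cutoff, the mean inhibition of test compounds on that plate plus 3 SD, cut at about 49% in these data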;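 further: 0% = DMSO plus EC80 beta-PEA response and 100% = DMSO alone without agonist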
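System: CHO RD-HGA16 cells bearing hTAAR1. Reagent: EC80 β-phenethylamine stimulus. Schedule: seeding 17-24 h prior, 75-min 37 °C, 30-min RT dye loading. Signal: Fluo-8 intracellular calcium dye fluorescence, real-time kinetic reads. Read-out: % inhibition from peak post-agonist over basal fluorescence ratio. Benchmarks: vehicle wells and EC80 agonist wells. Replicates: n of 1.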
An asterisk follows results filed as active; / = not tested or not shown.

SMILES	CHRM1 PAM	m5-HT2A agonist	M1 ag	TAAR1 agonist	CHRM1 antagonist	TAAR1 antag
Cc1c(NS(=O)(=O)c2cccc(C(=O)OCC(=O)c3ccc(Cl)cc3)c2)c(=O)n(-c2ccccc2)n1C	1	-2	-3	1	6	10
COc1ccc(CN2CCC(CO)(Cc3cccc(C(F)(F)F)c3)CC2)cc1Cn1cccn1	-18	-6	-2	5	23*	2
CCOCc1c(C(=O)NCC(c2ccco2)N2CCCC2)oc2ccccc12 (stereo not drawn)	-18	-16	-9	-1	28*	6
O=C(Nc1ccc(F)cc1)c1cc(-c2ccncc2)nc2c(Cl)cccc12	10	6	0	0	-10	-2
Cc1cccc(C)c1NC(=O)CSc1ncnc2[nH]ncc12	5	1	0	4	-8	-3
Cc1cccc(NC(=O)C2CC(=O)NC(Nc3nc4ccccc4s3)=N2)c1 (stereo not drawn)	/	/	/	11	/	-17
COC(=O)c1cc2c(c3c4cc(F)ccc4n(S(=O)(=O)c4cccc(C)c4)c13)C(=O)N(Cc1ccco1)C2	/	/	/	1	/	-32
C[C@@H]1COc2cc(N3CCCCC3)ccc2S(=O)(=O)N1	/	/	/	1	/	17
O=C(COC(=O)c1ccc([N+](=O)[O-])o1)Nc1ccc2c(c1)OCO2	6	0	-1	2	-4	-11
COc1cccc(/C=N/Nc2ncnc(Cl)c2N)c1O	-4	6	-7	2	4	-10
CCOC(=O)COc1cc2c3c(c(=O)oc2cc1C)CCCC3	-22	-7	-5	-3	48*	-39
O=C(CN1CCCC1)N1c2ccccc2Sc2ccc(C(F)(F)F)cc21	-19	-3	-6	10	99*	-5
COc1ccc(C(=O)NCC(c2ccco2)N2CCc3ccccc3C2)cc1 (stereo not drawn)	1	4	8	40*	-1	6
OCCC1CN(Cc2c(F)cccc2Cl)CCN1C1CCCCC1 (stereo not drawn)	-2	1	-6	0	2	-4
CN(C(=O)Nc1ccc(F)cc1)[C@H]1C[C@H]2c3[nH]c4ccccc4c3CCN2C(=O)[C@H]1CO	-4	0	-3	0	0	0
